Reference: ChEMBL document CHEMBL1140733, “Comprehensive study of sansalvamide A derivatives and their structure-activity relationships against drug-resistant colon cancer cell lines” (J Med Chem, 2008)
Peptide text beside a SMILES is read from it.

Tests used:
HCT-116 = assay: Cytotoxicity against multidrug-resistant human HCT116 cells at 1 uM by thymidine incorporation assay; type: functional
Outline: (§1)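 HCT-116 cells were grown in IMDM and HCT-15 in RPMI 1640, each with L-glutamine, 10% FBS and penicillin-streptomycin, at 3000 cells/well. Compound was applied at 1 µM in 1% DMSO for 72 h total, with 3H-thymidine added for the final 16 h. Percent growth inhibition versus DMSO controls was scintillation-counted, averaging three wells in each of three assays.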

HCT-15 = assay: Cytotoxicity against multidrug-resistant human HCT15 cells at 1 uM by thymidine incorporation assay; type: functional; outline: as §1

Row | SMILES | inhibition at 1 µM (HCT-116) [%] | inhibition at 1 µM (HCT-15) [%]
1 | CC(C)C[C@@H]1NC(=O)[C@H](C(C)C)NC(=O)[C@H](CC(C)C)N(C)C(=O)[C@H](CC(C)C)NC(=O)[C@H](Cc2ccccc2)NC1=O (HELM PEPTIDE1{F.L.[meL].V.L}$PEPTIDE1,PEPTIDE1,1:R1-5:R2$$$V2.0) | 30 | 57
2 | CC(C)[C@@H]1NC(=O)[C@H](Cc2ccccc2)NC(=O)[C@@H](CO)NC(=O)[C@H](C(C)C)NC(=O)[C@H](C(C)C)NC1=O (HELM PEPTIDE1{F.V.V.V.[dS]}$PEPTIDE1,PEPTIDE1,1:R1-5:R2$$$V2.0) | 0 | 18
3 | CC[C@H]1NC(=O)[C@H](C(C)C)NC(=O)[C@H](C(C)C)NC(=O)[C@H](Cc2ccccc2)NC(=O)[C@H](C(C)C)NC1=O (HELM PEPTIDE1{F.V.V.[CC[C@@H](N[*:1])C(=O)[*:2]].V}$PEPTIDE1,PEPTIDE1,1:R1-5:R2$$$V2.0) | 16 | 2
4 | CC(C)[C@@H]1NC(=O)[C@H](Cc2ccccc2)NC(=O)[C@H](C(C)C)NC(=O)[C@@H](CO)NC(=O)[C@H](C(C)C)NC1=O (HELM PEPTIDE1{F.V.V.[dS].V}$PEPTIDE1,PEPTIDE1,1:R1-5:R2$$$V2.0) | 18 | 13
5 | CC(C)[C@@H]1NC(=O)[C@H](Cc2ccccc2)NC(=O)[C@H](C(C)C)NC(=O)[C@@H](C(C)C)NC(=O)[C@H](C(C)C)NC1=O (HELM PEPTIDE1{F.V.V.[dV].V}$PEPTIDE1,PEPTIDE1,1:R1-5:R2$$$V2.0) | 19 | 1
6 | CC(C)C[C@@H]1NC(=O)CN(C)C(=O)[C@H](Cc2ccccc2)NC(=O)[C@H](C(C)C)NC(=O)[C@@H](C(C)C)NC1=O (HELM PEPTIDE1{F.[Sar].L.[dV].V}$PEPTIDE1,PEPTIDE1,1:R1-5:R2$$$V2.0) | 20 | 18
7 | CC(C)C[C@@H]1NC(=O)[C@H](C(C)C)NC(=O)[C@H](CC(C)C)NC(=O)[C@@H](CC(C)C)NC(=O)[C@H](Cc2ccccc2)NC1=O (HELM PEPTIDE1{F.[dL].L.V.L}$PEPTIDE1,PEPTIDE1,1:R1-5:R2$$$V2.0) | 45 | 10
8 | CC(C)C[C@@H]1NC(=O)[C@@H](C(C)C)N(C)C(=O)[C@H](CC(C)C)NC(=O)[C@@H](CC(C)C)NC(=O)[C@H](Cc2ccccc2)NC1=O (HELM PEPTIDE1{F.[dL].L.[CC(C)[C@H](C(=O)[*:2])N(C)[*:1]].L}$PEPTIDE1,PEPTIDE1,1:R1-5:R2$$$V2.0) | 38 | 14
9 | CC(C)C[C@@H]1NC(=O)[C@@H](CC(C)C)NC(=O)[C@H](Cc2ccccc2)NC(=O)[C@H](CC(C)C)NC(=O)[C@@H](C(C)C)NC1=O (HELM PEPTIDE1{F.[dL].L.[dV].L}$PEPTIDE1,PEPTIDE1,1:R1-5:R2$$$V2.0) | 16 | 20
10 | CC(C)C[C@@H]1NC(=O)[C@H](C(C)C)NC(=O)[C@@H](CC(C)C)NC(=O)[C@@H](CC(C)C)NC(=O)[C@H](Cc2ccccc2)NC1=O (HELM PEPTIDE1{F.[dL].[dL].V.L}$PEPTIDE1,PEPTIDE1,1:R1-5:R2$$$V2.0) | 28 | 40
11 | CC(C)C[C@@H]1NC(=O)[C@H](C(C)C)NC(=O)[C@H](CC(C)C)N(C)C(=O)[C@@H](CC(C)C)NC(=O)[C@H](Cc2ccccc2)NC1=O (HELM PEPTIDE1{F.[dL].[meL].V.L}$PEPTIDE1,PEPTIDE1,1:R1-5:R2$$$V2.0) | 23 | 30
12 | CC(C)C[C@@H]1NC(=O)[C@H](CC(C)C)N(C)C(=O)[C@H](Cc2ccccc2)NC(=O)[C@H](CC(C)C)N(C)C(=O)[C@H](C(C)C)NC1=O (HELM PEPTIDE1{F.[meL].L.V.[meL]}$PEPTIDE1,PEPTIDE1,1:R1-5:R2$$$V2.0) | 20 | 0
13 | CC(C)C[C@@H]1NC(=O)[C@@H](C(C)C)NC(=O)[C@H](CC(C)C)NC(=O)[C@H](CC(C)C)N(C)C(=O)[C@H](Cc2ccccc2)NC1=O (HELM PEPTIDE1{F.[meL].L.[dV].L}$PEPTIDE1,PEPTIDE1,1:R1-5:R2$$$V2.0) | 38 | 19
14 | CC(C)C[C@@H]1NC(=O)[C@H](C(C)C)N(C)C(=O)[C@H](CC(C)C)NC(=O)[C@H](CC(C)C)N(C)C(=O)[C@H](Cc2ccccc2)NC1=O (HELM PEPTIDE1{F.[meL].L.[meV].L}$PEPTIDE1,PEPTIDE1,1:R1-5:R2$$$V2.0) | 18 | 15
15 | CC(C)C[C@@H]1NC(=O)[C@@H](Cc2ccccc2)NC(=O)[C@@H](CC(C)C)NC(=O)[C@@H](C(C)C)NC(=O)[C@H](CCCCN)NC1=O (HELM PEPTIDE1{K.[dV].[dL].[dF].L}$PEPTIDE1,PEPTIDE1,1:R1-5:R2$$$V2.0) | 2 | 17
16 | CC(C)C[C@@H]1NC(=O)[C@H](CC(C)C)NC(=O)[C@@H]2Cc3ccccc3CN2C(=O)[C@H](CC(C)C)NC(=O)[C@H](C(C)C)NC1=O (HELM PEPTIDE1{L.L.V.L.[Tic]}$PEPTIDE1,PEPTIDE1,1:R1-5:R2$$$V2.0) | 3 | 27
